Results reported in ChEMBL document CHEMBL2434960 (Eur J Med Chem, 2013).

molecular target: Replicase polyprotein 1a (Severe acute respiratory syndrome-related coronavirus, UniProt P0C6U8); experiment: Inhibition of SARS coronavirus 3CL-protease by fluorescence assay
How it was run: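 Protease inhibition was measured by a fluorometric assay. Substrate concentration was held constant while inhibitor concentration was varied, and the kinetic parameters gave Ki values.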

Row | Compound | Ki [nM]
1 | CC(C)C[C@H](NC(=O)c1nc2ccccc2s1)C(=O)N[C@@H](C[C@@H]1CCNC1=O)C(=O)c1nc2ccccc2s1 | 800
2 | CC(C)C[C@H](NC(=O)C1Cc2ccccc2N1)C(=O)N[C@@H](C[C@@H]1CCNC1=O)C(=O)c1nc2ccccc2s1 (stereo partly specified) | 120
3 | CC(C)C[C@H](NC(=O)c1cc2ccccc2o1)C(=O)N[C@@H](C[C@@H]1CCNC1=O)C(=O)c1nc2ccccc2s1 | 14000
4 | CC(C)C[C@H](NC(=O)c1c[nH]c2ccccc12)C(=O)N[C@@H](C[C@@H]1CCNC1=O)C(=O)c1nc2ccccc2s1 | 680
5 | CC(C)C[C@H](NC(=O)c1cc2cc(O)ccc2[nH]1)C(=O)N[C@@H](C[C@@H]1CCNC1=O)C(=O)c1nc2ccccc2s1 | 160
6 | COc1ccc2cc(C(=O)N[C@@H](CC(C)C)C(=O)N[C@@H](C[C@@H]3CCNC3=O)C(=O)c3nc4ccccc4s3)[nH]c2c1 | 330
7 | CC(C)C[C@H](NC(=O)c1cc2c(OC(C)C)cccc2[nH]1)C(=O)N[C@@H](C[C@@H]1CCNC1=O)C(=O)c1nc2ccccc2s1 | 48
8 | COc1ccc2[nH]c(C(=O)N[C@@H](CC(C)C)C(=O)N[C@@H](C[C@@H]3CCNC3=O)C(=O)c3nc4ccccc4s3)c(C)c2c1 | 6700
9 | CCc1c(C(=O)N[C@@H](CC(C)C)C(=O)N[C@@H](C[C@@H]2CCNC2=O)C(=O)c2nc3ccccc3s2)[nH]c2ccc(OC)cc12 | 7500
10 | CC(C)C[C@H](NC(=O)c1ccc[nH]1)C(=O)N[C@@H](C[C@@H]1CCNC1=O)C(=O)c1nc2ccccc2s1 | 1700
11 | CC(C)C[C@H](NC(=O)C1CCC(=O)N1)C(=O)N[C@@H](C[C@@H]1CCNC1=O)C(=O)c1nc2ccccc2s1 (mixture of isomers) | 2700
